ChEMBL document CHEMBL4387702, “Design and synthesis novel di-carbonyl analogs of curcumin (DACs) act as potent anti-inflammatory agents against LPS-induced acute lung injury (ALI)” (Eur J Med Chem, 2019)
Calls of active or inactive are those of the source. No cut-off for these calls is given here.

Key:
RAW264.7 [1] = test: Inhibition of MAPK/NFkappaB in ICR mouse RAW264.7 cells assessed as reduction in LPS-induced TNF-alpha production at 10 uM pretreated for 0.5 hrs followed by LPS challenge and measured after 24 hrs by ELISA relative to piperlongumine; format: cell-based
RAW264.7 [2] = test: Inhibition of MAPK/NFkappaB in ICR mouse RAW264.7 cells assessed as reduction in LPS-induced TNF-alpha production at 10 uM pretreated for 0.5 hrs followed by LPS challenge and measured after 24 hrs by ELISA relative to curcumin; format: cell-based
RAW264.7 [3] = test: Cytotoxicity against ICR mouse RAW264.7 cells assessed as effect on cell proliferation at 10 uM after 24 hrs by MTT assay; format: cell-based; details: raw264.7, 24 h
RAW264.7 [4] = test: Inhibition of MAPK/NFkappaB in ICR mouse RAW264.7 cells assessed as reduction in LPS-induced IL6 production at 10 uM pretreated for 0.5 hrs followed by LPS challenge and measured after 24 hrs by ELISA relative to piperlongumine; format: cell-based
[5] = system: peritoneal macrophages (Mus musculus); test: Inhibition of MAPK/NFkappaB in ICR mouse peritoneal macrophages assessed as reduction in LPS-induced IL6 production at 10 uM pretreated for 0.5 hrs followed by LPS challenge and measured after 24 hrs by ELISA relative to curcumin
RAW264.7 [6] = test: Inhibition of MAPK/NFkappaB in ICR mouse RAW264.7 cells assessed as reduction in LPS-induced TNFalpha production at 10 uM pretreated for 0.5 hrs followed by LPS challenge and measured after 24 hrs by ELISA relative to control; format: cell-based
RAW264.7 [7] = test: Inhibition of MAPK/NFkappaB in ICR mouse RAW264.7 cells assessed as reduction in LPS-induced IL6 production at 10 uM pretreated for 0.5 hrs followed by LPS challenge and measured after 24 hrs by ELISA relative to control; format: cell-based
RAW264.7 [8] = test: Inhibition of MAPK/NFkappaB in ICR mouse RAW264.7 cells assessed as reduction in LPS-induced TNFalpha production pretreated for 0.5 hrs followed by LPS challenge and measured after 24 hrs by ELISA; format: cell-based
[9] = Stability in pH 7.4 phosphate buffer assessed as compound decomposition measured up to 25 mins by UV-Vis spectroscopy; format: physicochemical; details: pH 7.4, 25 min
Summary of the method: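 Compound stability was followed by recording UV-visible absorption spectra in phosphate buffer at pH 7.4.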

[10] = target: MAP kinase p38 (Mus musculus) (UniProt P47811+O08911+Q9WUI1+Q9Z1B7); test: Inhibition of LPS-induced p38 MAPK phosphorylation in ICR mouse RAW264.7 cells at 10 uM preincubated for 0.5 hrs followed by LPS challenge and measured after 30 mins by immunoblotting analysis; format: cell-based
Summary of the method: (§1)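 RAW 264.7 cells were pretreated with compound for 0.5 h and then stimulated with LPS for 30 min. Lysates were resolved on 10% or 12% SDS-PAGE and transferred to nitrocellulose. Membranes were blocked in TBS (pH 7.6) with 0.05% Tween 20 and 5% milk. Blots were probed for p-p38, p38, p-ERK, ERK, IκBα and GAPDH, detected with HRP secondaries and ECL.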

RAW264.7 [11] = test: Inhibition of LPS-induced ERK phosphorylation in ICR mouse RAW264.7 cells at 10 uM preincubated for 0.5 hrs followed by LPS challenge and measured after 30 mins by immunoblotting analysis; format: cell-based; summary of the method: as §1
RAW264.7 [12] = test: Inhibition of NFkappaB/MAPK signaling in LPS-induced mouse RAW264.7 cells assessed as down regulation of IkappaB expression at 10 uM preincubated for 0.5 hrs followed by LPS-challenge and measured after 30 mins by immunoblotting analysis; format: cell-based; summary of the method: as §1
[13] = target: Transcription factor p65 (Mus musculus) (UniProt Q04207); test: Inhibition of LPS-induced NFkappaB p65 nuclear translocation in ICR mouse RAW264.7 cells preincubated for 0.5 hrs followed by LPS challenge and measured after 40 mins by DAPI staining-based immunofluorescence microscopic analysis; format: cell-based
Sequence of Transcription factor p65 (Mus musculus) (Q04207 whole entry): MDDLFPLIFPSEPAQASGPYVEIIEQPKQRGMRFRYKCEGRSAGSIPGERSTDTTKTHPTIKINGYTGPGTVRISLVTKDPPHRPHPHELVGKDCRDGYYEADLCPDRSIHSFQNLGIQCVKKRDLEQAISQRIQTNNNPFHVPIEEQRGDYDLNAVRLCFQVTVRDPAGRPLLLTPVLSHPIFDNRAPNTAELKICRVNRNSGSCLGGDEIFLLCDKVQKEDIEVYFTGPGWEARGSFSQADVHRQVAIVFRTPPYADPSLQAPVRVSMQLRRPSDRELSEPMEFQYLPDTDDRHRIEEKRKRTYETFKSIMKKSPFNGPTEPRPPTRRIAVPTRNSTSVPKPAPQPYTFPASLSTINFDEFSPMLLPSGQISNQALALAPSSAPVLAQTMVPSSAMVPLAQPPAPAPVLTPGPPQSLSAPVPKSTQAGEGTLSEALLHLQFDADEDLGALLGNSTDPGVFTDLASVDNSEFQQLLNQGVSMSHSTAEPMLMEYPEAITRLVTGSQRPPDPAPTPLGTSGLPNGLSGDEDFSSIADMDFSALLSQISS
Summary of the method: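 RAW 264.7 cells were pretreated with compound for 0.5 h, then given LPS for 40 min (methods) or 45 min (legend). Cells were fixed with 4% paraformaldehyde and permeabilized in methanol. Anti-p65 (1:200) was applied overnight at 4 °C, then PE-conjugated secondary (1:200) for 2 h. Nuclei were stained with DAPI and cells viewed by fluorescence microscopy.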

RAW264.7 [14] = test: Inhibition of MAPK/NFkappaB in ICR mouse RAW264.7 cells assessed as reduction in LPS-induced IL6 production pretreated for 0.5 hrs followed by LPS challenge and measured after 24 hrs by ELISA; format: cell-based

Row | SMILES | Activity (RAW264.7 [3]) | inhibition (RAW264.7 [6]) | inhibition (RAW264.7 [7]) | other results
1 | COc1cc(/C=C2\CCCN(C(=O)/C=C/c3cccc(F)c3)C2=O)cc(OC)c1OC | Non-Toxic | – | – | inhibition (RAW264.7 [1]): < 85.3%; inhibition (RAW264.7 [2]): < 85.3%; inhibition (RAW264.7 [4]): < 85.3%; inhibition [5]: < 85.3%
2 | COc1cc(/C=C/C(=O)CC(=O)/C=C/c2ccc(O)c(OC)c2)ccc1O [CURCUMIN] | Non-Toxic | Active | Active | inhibition (RAW264.7 [8]): Active; Stability [9]: Unstable; inhibition [10]: Active; inhibition (RAW264.7 [11]): Active; inhibition (RAW264.7 [12]): Active; inhibition [13]: Active; inhibition (RAW264.7 [14]): Active
3 | COc1cc(/C=C2\CCCN(C(=O)/C=C/c3cccc(Br)c3)C2=O)cc(OC)c1OC | Non-Toxic | – | – | inhibition (RAW264.7 [1]): < 85.3%; inhibition (RAW264.7 [2]): < 85.3%; inhibition (RAW264.7 [4]): < 85.3%; inhibition [5]: < 85.3%
4 | COc1ccccc1/C=C/C(=O)N1CCC/C(=C\c2cc(OC)c(OC)c(OC)c2)C1=O | Non-Toxic | 39.6 to 99.5% | 39.6 to 99.5% | –
5 | COc1ccc(F)c(/C=C/C(=O)N2CCC/C(=C\c3cc(OC)c(OC)c(OC)c3)C2=O)c1 | Non-Toxic | 38.5 to 53.4% | 46.8 to 68.2% | –
6 | COc1cc(/C=C2\CCCN(C(=O)/C=C/c3ccccc3Cl)C2=O)cc(OC)c1OC | Non-Toxic | – | – | inhibition (RAW264.7 [1]): < 85.3%; inhibition (RAW264.7 [2]): < 85.3%; inhibition (RAW264.7 [4]): < 85.3%; inhibition [5]: < 85.3%
7 | COc1cccc(/C=C/C(=O)N2CCC/C(=C\c3cc(OC)c(OC)c(OC)c3)C2=O)c1 | Non-Toxic | 39.6 to 99.5% | 39.6 to 99.5% | –
8 | COc1cc(/C=C2\CCCN(C(=O)/C=C/c3ccccc3C(F)(F)F)C2=O)cc(OC)c1OC | Non-Toxic | – | – | inhibition (RAW264.7 [1]): < 85.3%; inhibition (RAW264.7 [2]): < 85.3%; inhibition (RAW264.7 [4]): < 85.3%; inhibition [5]: < 85.3%
9 | COc1cccc(/C=C/C(=O)N2CCC/C(=C\c3cc(OC)c(OC)c(OC)c3)C2=O)c1OC | Non-Toxic | inactive | inactive | –
10 | COc1cc(/C=C2\CCCN(C(=O)/C=C/c3ccc(F)cc3Cl)C2=O)cc(OC)c1OC | Non-Toxic | 38.5 to 53.4% | 46.8 to 68.2% | –
11 | COc1cc(/C=C2\CCCN(C(=O)/C=C/c3ccc(F)c(F)c3)C2=O)cc(OC)c1OC | Non-Toxic | 39.6 to 99.5% | 39.6 to 99.5% | –
12 | COc1cc(/C=C2\CCCN(C(=O)/C=C/c3ccc(F)cc3)C2=O)cc(OC)c1OC | Non-Toxic | – | – | inhibition (RAW264.7 [1]): < 85.3%; inhibition (RAW264.7 [2]): < 85.3%; inhibition (RAW264.7 [4]): < 85.3%; inhibition [5]: < 85.3%
13 | COc1cc(/C=C/C(=O)N2CCC=CC2=O)cc(OC)c1OC [PIPLARTINE] | Non-Toxic | Active | Active | –
14 | COc1cc(/C=C2\CCCN(C(=O)/C=C/c3ccc(Cl)cc3Cl)C2=O)cc(OC)c1OC | Non-Toxic | 38.5 to 53.4% | 46.8 to 68.2% | –
15 | COc1cc(/C=C2\CCCN(C(=O)/C=C/c3ccccc3OC(C)=O)C2=O)cc(OC)c1OC | Non-Toxic | 39.6 to 99.5% | 39.6 to 99.5% | –
16 | COc1cc(/C=C2\CCCN(C(=O)/C=C/c3cc(F)ccc3F)C2=O)cc(OC)c1OC | Non-Toxic | 38.5 to 53.4% | 46.8 to 68.2% | –
17 | COc1cc(/C=C2\CCCN(C(=O)/C=C/c3ccccc3F)C2=O)cc(OC)c1OC | Non-Toxic | – | – | inhibition (RAW264.7 [1]): < 85.3%; inhibition (RAW264.7 [2]): < 85.3%; inhibition (RAW264.7 [4]): < 85.3%; inhibition [5]: < 85.3%
18 | COc1cc(/C=C2\CCCN(C(=O)/C=C/c3ccccc3O)C2=O)cc(OC)c1OC | Non-Toxic | 39.6 to 99.5% | 39.6 to 99.5% | –
19 | COc1cc(/C=C2\CCCN(C(=O)/C=C/c3ccc([N+](=O)[O-])cc3)C2=O)cc(OC)c1OC | Non-Toxic | 38.6% | 94.1% | –
20 | COc1ccc(/C=C/C(=O)N2CCC/C(=C\c3cc(OC)c(OC)c(OC)c3)C2=O)c(OC)c1 | Non-Toxic | 39.6 to 99.5% | 39.6 to 99.5% | –
21 | COc1cc(/C=C2\CCCN(C(=O)/C=C/c3ccc(Br)cc3)C2=O)cc(OC)c1OC | Non-Toxic | – | – | inhibition (RAW264.7 [1]): < 85.3%; inhibition (RAW264.7 [2]): < 85.3%; inhibition (RAW264.7 [4]): < 85.3%; inhibition [5]: < 85.3%
22 | COc1ccc(/C=C/C(=O)N2CCC/C(=C\c3cc(OC)c(OC)c(OC)c3)C2=O)cc1OC(C)=O | Non-Toxic | 39.6 to 99.5% | 39.6 to 99.5% | –
23 | COc1cc(/C=C2\CCCN(C(=O)/C=C/c3ccc(OC(C)=O)cc3)C2=O)cc(OC)c1OC | Non-Toxic | 39.6 to 99.5% | 39.6 to 99.5% | –
24 | COc1cc(/C=C2\CCCN(C(=O)/C=C/c3c(F)cccc3Cl)C2=O)cc(OC)c1OC | Non-Toxic | 38.5 to 53.4% | 46.8 to 68.2% | –
25 | COc1cc(/C=C/C(=O)N2CCC/C(=C\c3cc(OC)c(OC)c(OC)c3)C2=O)cc(OC)c1OC | Non-Toxic | 39.6 to 99.5% | 39.6 to 99.5% | –
26 | COc1cc(/C=C2\CCCN(C(=O)/C=C/c3cc(C)ccc3C)C2=O)cc(OC)c1OC | Non-Toxic | 39.6 to 99.5% | 39.6 to 99.5% | –
27 | COc1cc(/C=C2\CCCN(C(=O)/C=C/c3c(Cl)cccc3Cl)C2=O)cc(OC)c1OC | Non-Toxic | 39.6 to 99.5% | 39.6 to 99.5% | –
28 | COc1cc(OC)c(OC)cc1/C=C/C(=O)N1CCC/C(=C\c2cc(OC)c(OC)c(OC)c2)C1=O | Non-Toxic | 39.6 to 99.5% | 39.6 to 99.5% | –
29 | COc1ccc(/C=C/C(=O)N2CCC/C(=C\c3cc(OC)c(OC)c(OC)c3)C2=O)c(F)c1 | Non-Toxic | 39.6 to 99.5% | 39.6 to 99.5% | –
